# Results published in ChEMBL document CHEMBL2331522, “Dibenzocyclooctadiene lignans and norlignans from fruits of Schisandra wilsoniana” (J Nat Prod, 2013).
# Experiments:
# [1] = system: Human immunodeficiency virus 1; assay: Antiviral activity against HIV1 assessed as reduction in virus-induced cytopathogenicity; format: functional, organism-based
# Procedure, shortened: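 Test compounds were added to C8166 cells infected with HIV-1 and scored for protection from virus-induced cytopathic effect. The concentration giving 50% protection is reported as EC50.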
# [2] = Cytotoxicity against human C8166 cells by MTT assay; format: cell-based
# [3] = Therapeutic index, ratio of CC50 for human C8166 cells to EC50 for HIV1; format: cell-based; conditions: read-out: Ratio CC50/EC50
SMILES,EC50 [1] [µg/mL],CC50 [2] [µg/mL],selectivity ratio [3]
COc1cc2c(c(O)c1OC)-c1c(cc3c(c1OC)OCO3)[C@H](OC)[C@@H](C)[C@@H](C)C2 [MARLIGNAN R],3.87,36.7,9.48
COc1cc(C(O)C(C(=O)O)C(CO)CO)ccc1O (stereo unspecified) [MARPHENOL C],3.14,84.5,26.9
COc1c2c(cc3c1-c1c(cc4c(c1O)OCO4)C[C@H](C)[C@H](C)[C@H]3OC)OCO2 [MARLIGNAN P],3.18,74.6,23.5
COc1c(O)cc2c(c1OC)-c1c(cc3c(c1OC)OCO3)C[C@H](C)[C@H](C)[C@H]2O [MARLIGNAN O],5.84,70.6,12.1
COc1cc2c(c(OC)c1O)-c1c(cc(OC)c(OC)c1OC)C[C@H](C)[C@H](C)[C@H]2O [MARLIGNAN M],3.42,32.1,9.39
COc1c2c(cc3c1-c1c(cc4c(c1O)OCO4)[C@H](OC)[C@@H](C)[C@@H](C)C3)OCO2 [MARLIGNAN Q],4.22,22.5,5.33
COc1cc2c(c(OC)c1OC)-c1c(cc3c(c1O)OCO3)[C@H](OC)[C@@H](C)[C@@H](C)C2 [MARLIGNAN S],4.14,42.8,10.3
COc1cc2c(c(O)c1OC)-c1c(cc(OC)c(OC)c1O)[C@H](O)[C@@H](C)[C@@H](C)C2 [MARLIGNAN N],6.18,47.4,7.67
COc1ccc([C@@H](c2ccc3c(c2)OCO3)[C@H](C(=O)O)C(CO)CO)cc1O [MARLPHENOL F],2.97,82.1,27.6
Cc1cn([C@H]2C[C@H](N=[N+]=[N-])[C@@H](CO)O2)c(=O)[nH]c1=O [ZIDOVUDINE],0.0043,> 200,> 46500
COc1cc(C(O)C(C(=O)O)C(CO)CO)cc(O)c1OC (stereo unspecified) [MARPHENOL D],3.22,93.8,29.1
COc1ccc(C(c2ccc(OC)c(O)c2)[C@H](C(=O)O)C(CO)CO)cc1O [MARLPHENOL E],3.47,73.5,21.2
